The test system of data set [1] is RAW264.7. Briefly: Inhibition of M1 polarization in mouse RAW264.7 cells assessed as down regulation of TNFSF15 mRNA expression at 300 nM measured after 24 hrs by qRT-PCR analysis. Type of data set: functional, cell-based.
For data set [2], the system named is Mus musculus. Description: Antiinflammatory activity in C57BL/6J mouse model of MOG (35 to 55 residues)/pertussis toxin/complete Freund's adjuvant-induced experimental allergic encephalomyelitis assessed as effect on Treg cell population in CNS by measuring change in CD4 level at 200 mg/kg, ig administered daily starting from 7 days post-immunization measured after 13 to 19 days post-immunization by flow cytometry analysis. Type of data set: functional, organism-based. Put shortly:
(§1)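 MOG35-55/CFA EAE mice were dosed daily in saline from day 7 and sampled between days 13 and 19. Spleens and dLNs were mechanically dissociated to single cells. CNS cells came from collagenase IV digestion and a 70%/30% Percoll gradient. Cells were surface-stained with fluorochrome antibodies, including CD4, CD11b, CD11c and MHC-II, and analysed by flow cytometry.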
Background: Flow cytometry measures light scatter and fluorescence of single cells or particles in a stream.

Data set [3] has as its system BMDM. Briefly: Inhibition of LPS-induced M1 polarization in C57BL/6J mouse BMDM cells assessed as down regulation of CD86 mRNA expression at 300 nM measured after 24 hrs by qRT-PCR analysis. Type of data set: functional, cell-based. In a few lines:
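BMDMs pre-incubated 24 h with 50 ng/ml LPS to induce M1, then treated 24 h with 300 nM compound. Total RNA extracted with Trizol; Mcp1, Inos and Cd86 mRNA measured by qRT-PCR. Mean ± SEM.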
(In general: In qPCR the cycle at which signal appears reflects the starting amount.)

In data set [4] the test system is RAW264.7. Description: Inhibition of M1 polarization in mouse RAW264.7 cells assessed as down regulation of IL6R mRNA expression at 300 nM measured after 24 hrs by qRT-PCR analysis. Type of data set: functional, cell-based.
In data set [5] the test system is Mus musculus. Description: Induction of M2 polarization in C57BL/6J mouse model of MOG (35 to 55 residues)/pertussis toxin/complete Freund's adjuvant-induced experimental allergic encephalomyelitis assessed as CD206 level in draining lymph nodes at 200 mg/kg, ig administered daily starting from 7 days post-immunization measured after 13 to 19 days post-immunization by flow cytometry analysis (reference value: 6.5%). The data set is classed as functional. In a few lines:
(§2)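 MOG35-55/CFA EAE mice were dosed daily in saline from day 7 and sampled between days 13 and 19. Cells came from spleen and dLN by mechanical dissociation and from CNS by collagenase IV/Percoll. They were stained for F4/80 with CD206 (M2) or CD86 (M1), and each was read by flow cytometry as a percentage of total F4/80+ macrophages.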

The test system of data set [6] is Mus musculus. Briefly: Antiinflammatory activity in C57BL/6J mouse model of MOG (35 to 55 residues)/pertussis toxin/complete Freund's adjuvant-induced experimental allergic encephalomyelitis assessed as reduction in infiltration in spinal cord at 200 mg/kg, ig administered daily starting from 7 days post-immunization measured after 14 days post-immunization by LFB staining based microscopic analysis. Type of data set: functional, organism-based. Put shortly: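 EAE mice dosed daily in saline from day 7 were perfused with PBS and fixed in 4% PFA on day 14; spinal cords were taken. For LFB, frozen OCT sections sat 3 h in 0.1% Luxol Fast Blue at 56-60°C, were differentiated in 0.05% lithium carbonate for 10-12 s, cleared in 70% ethanol, dehydrated and mounted. For H&E, paraffin sections were stained to assess inflammation.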

Data set [7] relates to Mus musculus. Briefly: Inhibition of M1 polarization in C57BL/6J mouse model of MOG (35 to 55 residues)/pertussis toxin/complete Freund's adjuvant-induced experimental allergic encephalomyelitis assessed as CD86 level in CNS at 200 mg/kg, ig administered daily starting from 7 days post-immunization measured after 13 to 19 days post-immunization by flow cytometry analysis (reference value: 26.3%). The data set is classed as functional. More on the design: scale not given: the % may be the effect or the level left. Put shortly: as §2

Data set [8] concerns RAW264.7. Description: Inhibition of M1 polarization in mouse RAW264.7 cells assessed as down regulation of IL1R2 mRNA expression at 300 nM measured after 24 hrs by qRT-PCR analysis. The data set is classed as functional, cell-based.
Data set [9] deals with BMDM. Description: Modulation of M2 polarization in C57BL/6J mouse BMDM cells assessed as up regulation of Fizz1 mRNA expression at 300 nM measured after 24 hrs by qRT-PCR analysis. Type of data set: functional, cell-based. Put shortly: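 BMDMs treated 24 h with 300 nM compound at 37 °C, 5% CO2. Trizol RNA extraction, then qRT-PCR for Arg1, Mrc1 and Fizz1 mRNA. Mean ± SEM.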

The nature of data set [10]: AUC (0 to infinity) in Sprague-Dawley rat at 50 mg/kg, po administered as single dose via gavage by LC/MS analysis. Conditions: in vivo. Type of data set: ADME, organism-based. More on the design: dose 50 mg/kg, time infinity, route oral. In a few lines:
(§3)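 Single dose in rats; venous blood (100 µL) drawn at 0, 0.5, 1, 2, 4, 8 and 12 h, plasma separated by centrifugation and held at -20 °C. Compound measured by LC/MS; Cmax, Tmax, t1/2 and AUC derived from the concentration–time data.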

Data set [11] deals with Mus musculus. Briefly: Antiinflammatory activity in C57BL/6J mouse model of MOG (35 to 55 residues)/pertussis toxin/complete Freund's adjuvant-induced experimental allergic encephalomyelitis assessed as effect on dendritic cell population in draining lymph nodes by measuring change in CD11c level at 200 mg/kg, ig administered daily starting from 7 days post-immunization measured after 13 to 19 days post-immunization by flow cytometry analysis. The data set is classed as functional, organism-based. In a few lines: as §1

The nature of data set [12]: AUC (0 to infinity) in Sprague-Dawley rat at 10 mg/kg, iv administered as single dose by LC/MS analysis. The data set is classed as ADME, organism-based. More on the design: dose 10 mg/kg, time infinity, route intravenous. Conditions: in vivo. Put shortly:
as §3

The test system of data set [13] is BMDM. Briefly: Modulation of M2 polarization in C57BL/6J mouse BMDM cells assessed as up regulation of CD206 expression at 300 nM measured after 24 hrs by FACS analysis. Type of data set: functional, cell-based. Put shortly:
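BMDMs exposed to compound (300 nM, or a range of concentrations) for 24 h. Stained for F4/80 and CD206; % CD206+F4/80+ cells read by flow cytometry. Mean ± SEM, at least three independent experiments.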

The target in data set [14] is RAC-alpha serine/threonine-protein kinase (Mus musculus) (UniProt P31750). Briefly: Stimulation of AKT phosphorylation at 473 residue in mouse RAW264.7 cells at 300 nM measured after 4 to 24 hrs by Western blot analysis. The data set is classed as cell-based. Put shortly: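 Cell lysates separated by SDS-PAGE, transferred to PVDF and probed for Akt, p-Akt(308), p-Akt(473), Stat3, p-Stat3(Y705), Stat6 and p-Stat6; ECL detection, GAPDH as loading control.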
Sequence of RAC-alpha serine/threonine-protein kinase (Mus musculus) (P31750 whole entry): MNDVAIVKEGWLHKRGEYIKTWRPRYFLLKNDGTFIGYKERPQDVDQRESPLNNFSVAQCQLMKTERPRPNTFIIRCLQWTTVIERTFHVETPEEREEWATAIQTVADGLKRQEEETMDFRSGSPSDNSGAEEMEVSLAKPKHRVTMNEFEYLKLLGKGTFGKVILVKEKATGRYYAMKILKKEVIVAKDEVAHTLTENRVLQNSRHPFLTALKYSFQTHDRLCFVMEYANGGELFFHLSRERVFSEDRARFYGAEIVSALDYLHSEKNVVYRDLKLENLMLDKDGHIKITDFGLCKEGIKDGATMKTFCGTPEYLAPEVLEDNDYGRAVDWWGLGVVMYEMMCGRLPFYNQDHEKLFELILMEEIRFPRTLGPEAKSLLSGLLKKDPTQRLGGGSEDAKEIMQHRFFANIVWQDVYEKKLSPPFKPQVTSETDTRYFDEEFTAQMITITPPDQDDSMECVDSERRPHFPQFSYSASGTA
For orientation: A western blot detects proteins with antibodies after separation by electrophoresis.

In data set [15] the test system is RAW264.7. Briefly: Inhibition of M1 polarization in mouse RAW264.7 cells assessed as down regulation of TNFRSF10C mRNA expression at 300 nM measured after 24 hrs by qRT-PCR analysis. The data set is classed as functional, cell-based.
Data set [16] deals with RAW264.7. Briefly: Modulation of M2 polarization in mouse RAW264.7 cells assessed as up regulation of PPARGC1A mRNA expression at 300 nM measured after 24 hrs by qRT-PCR analysis. Type of data set: functional, cell-based.
In data set [17] the test system is RAW264.7. Description: Modulation of M2 polarization in mouse RAW264.7 cells assessed as up regulation of IL13 mRNA expression at 300 nM measured after 24 hrs by qRT-PCR analysis. The data set is classed as functional, cell-based.
The test system of data set [18] is Mus musculus. Briefly: Induction of M2 polarization in C57BL/6J mouse model of MOG (35 to 55 residues)/pertussis toxin/complete Freund's adjuvant-induced experimental allergic encephalomyelitis assessed as CD206 level in CNS at 200 mg/kg, ig administered daily starting from 7 days post-immunization measured after 13 to 19 days post-immunization by flow cytometry analysis (reference value: 7.8%). The data set is classed as functional. In a few lines:
as §2

Active and inactive are the calls of the source. The rule behind the calls is not given here.

One may read the AUC(0-inf) as total exposure, with the tail of the curve extrapolated.

In the case of `Cl.Cn1ncc(Cl)c1-c1ccc(C(=O)N[C@@H]2CNCC[C@H]2c2cccc(F)c2)cc1`, the inhibition result with RAW264.7 [1], in the data set with BMDM [3], with RAW264.7 [4], with RAW264.7 [8] and in the data set on RAW264.7 [15] was “Active” in each case. Further, the result in the data set with Mus musculus [2] and with Mus musculus [11] was inactive. The Activity is 10.1% in the data set on Mus musculus [5], 16.6% in the data set on Mus musculus [7] and 12.7% in the data set with Mus musculus [18]. Also, the result (with Mus musculus [6]; in the data set with BMDM [9]; in the data set with BMDM [13]; in data set [14]; with RAW264.7 [16]; in the data set with RAW264.7 [17]) was Active. Besides, the AUC(0-inf) in data set [10] was 4740 ng·h/mL; in [12], 1870 ng·h/mL.

Source of the values: ChEMBL document CHEMBL4339193, “Phenotypic Screening-Based Identification of 3,4-Disubstituted Piperidine Derivatives as Macrophage M2 Polarization Modulators: An Opportunity for Treating Multiple Sclerosis” (J Med Chem, 2019).
